Results taken from ChEMBL document CHEMBL3870323, “Sulfonamide chalcones: Synthesis and in vitro exploration for therapeutic potential against Brugia malayi” (Eur J Med Chem, 2016).
Activity calls are given as the source filed them. No cut-off for these calls is given here.

Assays:
[1] = Cytotoxicity against human PBMC after 48 hrs by trypan blue exclusion assay; assay type: toxicity, cell-based; conditions: PBMC (peripheral blood mononuclear cells), read-out: LD50
Outline: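 Human PBMCs came from healthy donors' venous blood by histopaque-1077 density separation. Cells were washed in RPMI 1640 with 2 mM L-glutamine and resuspended in RPMI with 10% FBS at 1x10^5 cells/ml. Trypan blue exclusion followed the procedure adapted from the microfilarial motility assay. LD50 was taken as the dose giving 50% cytotoxicity.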

[2] = Antifilarial activity against Brugia malayi microfilariae isolated from peritoneal cavity of infected Meriones unguiculatus assessed as loss of motility incubated for 48 hrs by microscopy; assay type: functional
Outline: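 Jird peritoneal Mf cleaned of exudate cells by 1 h adherence at 37°C. Exposed to compound over 1–100 µM final with shaking at 37°C, 30 min, 150 rpm in 0.9% saline. Washed, plated at 100 Mf per well in RPMI, triplicate wells, then 48 h at 37°C in 5% CO2. Vehicle control 1% DMSO. Loss of motility read by microscopy; experiment repeated three times; IC50 calculated.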

[3] = Antifilarial activity against Brugia malayi microfilariae isolated from peritoneal cavity of infected Meriones unguiculatus assessed as loss of motility at 500 uM incubated for 48 hrs by microscopy; assay type: functional
Outline: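 Jird peritoneal Mf washed in RPMI 1640 with gentamycin, penicillin and streptomycin, then held 1 h at 37°C on dishes to remove exudate cells. About 300 Mf in 0.9% saline exposed to compound with shaking at 37°C, 30 min, 150 rpm. 100 Mf per well, in triplicate, then 48 h at 37°C in 5% CO2 in RPMI. Stocks were 2 mM in DMSO; vehicle control 1% DMSO. Motility scored by microscopy; mean ± SEM % loss of motility.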

[4] = system: Brugia malayi; assay: Induction of apoptosis in Brugia malayi microfilariae isolated from peritoneal cavity of infected Meriones unguiculatus after 48 hrs by acridine orange/ethidium bromide dual staining based epifluorescence microscopy; assay type: functional
Outline: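 Mf, control or treated for 48 h, washed and resuspended in cold PBS. Dye mix of 100 µg/mL AO and 100 µg/mL EB in PBS added. Viewed by epifluorescence microscopy with 480/30 nm excitation; green nuclei scored as live, orange/red as apoptotic or dead. Staurosporine was the positive control and untreated Mf the negative control.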

Row | Structure (SMILES) | CC50 at 48 h [1] | IC50 [2] | Activity [3] | Activity [4]
1 | Cc1ccc(S(=O)(=O)Nc2ccc(C(=O)/C=C/c3ccc(Br)cc3)cc2)cc1 | 220 µM | 4.6 µM | 100% | Active
2 | Cc1ccc(S(=O)(=O)Nc2ccc(C(=O)/C=C/c3ccc(-c4ccccc4)cc3)cc2)cc1 | – | – | 6.24% | –
3 | O=C(/C=C/c1ccccc1Br)c1ccc(NS(=O)(=O)c2ccccc2)cc1 | – | – | 13.4% | –
4 | COc1ccc(/C=C/C(=O)c2ccc(NS(=O)(=O)c3ccccc3)cc2)cc1 | – | – | 1.81% | –
5 | O=C(/C=C/c1ccco1)c1ccc(NS(=O)(=O)c2ccccc2)cc1 | – | – | 8.11% | –
6 | COc1ccc(/C=C/C(=O)c2ccc(NS(C)(=O)=O)cc2)cc1 | 194 µM | 60 µM | 100% | Active
7 | Cc1ccc(S(=O)(=O)Nc2ccc(C(=O)/C=C/c3ccccc3Cl)cc2)cc1 | – | – | 4.1% | –
8 | O=C(/C=C/c1ccc(Cl)cc1)c1ccc(NS(=O)(=O)c2ccccc2)cc1 | 177 µM | 17 µM | 100% | Active
9 | Cc1ccc(S(=O)(=O)Nc2ccc(C(=O)/C=C/c3cccc(Br)c3)cc2)cc1 | 80 µM | 15 µM | 100% | Active
10 | Cc1ccc(/C=C/C(=O)c2ccc(NS(=O)(=O)c3ccccc3)cc2)cc1 | – | – | 6.34% | –
11 | Cc1ccc(/C=C/C(=O)c2ccc(NS(=O)(=O)c3ccc(C)cc3)cc2)cc1 | 140 µM | 8.2 µM | 100% | Active
12 | O=C(/C=C/c1ccc(Br)s1)c1ccc(NS(=O)(=O)c2ccccc2)cc1 | – | – | 9% | –
13 | Cc1ccc(S(=O)(=O)Nc2ccc(C(=O)/C=C/c3ccccc3)cc2)cc1 | 335 µM | 9.7 µM | 100% | Active
14 | Cc1ccc(S(=O)(=O)Nc2ccc(C(=O)/C=C/c3ccccc3Br)cc2)cc1 | – | – | 3.04% | –
15 | CS(=O)(=O)Nc1ccc(C(=O)/C=C/c2ccccc2)cc1 | 134 µM | 32 µM | 100% | Active
16 | O=C(/C=C/c1ccc(Br)cc1)c1ccc(NS(=O)(=O)c2ccccc2)cc1 | 265 µM | 70 µM | 100% | Active
17 | Cc1ccc(S(=O)(=O)Nc2ccc(C(=O)/C=C/c3ccc(Cl)cc3)cc2)cc1 | – | – | 1.58% | –
18 | CS(=O)(=O)Nc1ccc(C(=O)/C=C/c2ccc([N+](=O)[O-])cc2)cc1 | 188 µM | 4.4 µM | 100% | Active
19 | O=C(/C=C/c1ccccc1Cl)c1ccc(NS(=O)(=O)c2ccccc2)cc1 | – | – | 33.3% | –
20 | CN(C)c1ccc(/C=C/C(=O)c2ccc(NS(=O)(=O)c3ccccc3)cc2)cc1 | – | – | 3.75% | –
21 | Cc1ccc(S(=O)(=O)Nc2ccc(C(=O)/C=C/c3ccc(C(C)C)cc3)cc2)cc1 | 50 µM | 20 µM | 100% | Active
22 | O=C(/C=C/c1ccc(F)cc1)c1ccc(NS(=O)(=O)c2ccccc2)cc1 | 217 µM | 4.5 µM | 100% | Active
23 | Cc1ccc(S(=O)(=O)Nc2ccc(C(=O)/C=C/c3ccc(O)cc3)cc2)cc1 | 270 µM | 82 µM | 100% | Active
24 | O=C(/C=C/c1ccc(O)cc1)c1ccc(NS(=O)(=O)c2ccccc2)cc1 | – | – | 5.2% | –
25 | COc1ccc(/C=C/C(=O)c2ccc(NS(=O)(=O)c3ccc(C)cc3)cc2)cc1 | – | – | 82.7% | –
26 | O=C(/C=C/c1ccccc1)c1ccc(NS(=O)(=O)c2ccccc2)cc1 | – | – | 4.52% | –
27 | O=C(/C=C/c1ccc([N+](=O)[O-])cc1)c1ccc(NS(=O)(=O)c2ccccc2)cc1 | – | – | 100% | Active
